Test results reported in ChEMBL document CHEMBL3271970, “Radiopharmaceuticals. 16. Halogenated dopamine analogs. Synthesis and radiolabeling of 6-iododopamine and tissue distribution studies in animals” (J Med Chem, 1976).

What was measured:
[1] = system: Mus musculus; test: Biodistribution in thyroid gland of mouse assessed per organ at 8 to 11 x 10^-8 mol, iv measured after 120 mins; format: ADME, organism-based; settings: in vivo, 2 h
Outline: (§1)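 Tracer labelled with either 123I or 131I, in water or saline, used within 30 min of preparation. Mice dosed iv at 8-11 × 10^-8 mol/mouse and killed by ether overdose. Organs counted as % dose/organ ± SD, n = 3-10 mice per time point.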

[2] = system: Liver; test: Biodistribution in liver of mouse assessed per organ at 8 to 11 x 10^-8 mol, iv measured after 5 mins; format: ADME, organism-based; settings: in vivo
Outline: (§2)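 [131I]- or [123I]-6-iododopamine in water or saline, used within 30 min of preparation. Injected iv at 8-11 × 10^-8 mol/mouse. Mice killed by ether overdose at 5-240 min; 3-10 mice per time point. Tissue radioactivity expressed as % dose/organ ± SD.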

[3] = system: Liver; test: Biodistribution in liver of mouse assessed per organ at 8 to 11 x 10^-8 mol, iv measured after 120 mins; format: ADME, organism-based; settings: in vivo, 2 h; outline: as §2
[4] = system: Mus musculus; test: Biodistribution in thyroid gland of mouse assessed per organ at 8 to 11 x 10^-8 mol, iv measured after 15 mins; format: ADME, organism-based; settings: in vivo, 0.25 h; outline: as §1
[5] = system: Kidney; test: Biodistribution in kidney of mouse assessed per organ at 8 to 11 x 10^-8 mol, iv measured after 15 mins; format: ADME, organism-based; settings: in vivo, 0.25 h; outline: as §2
[6] = Biodistribution in thyroid gland of mongrel dog assessed per organ at 1.29 x 10^-6 mol, iv measured after 2 hrs; format: ADME, organism-based, Canis lupus familiaris; settings: in vivo
Outline: (§3)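 Radioiodine-labelled tracer given at 1.29 × 10^-6 mol/dog. One dog per time point, killed at 2 or 24 h. Thyroids and other small organs were taken intact and counted. Large organs were sampled three times and averaged. Result given as % dose/organ.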

[7] = system: Mus musculus; test: Biodistribution in adrenal gland of mouse assessed per organ at 8 to 11 x 10^-8 mol, iv measured after 120 mins; format: ADME, organism-based; settings: in vivo, 2 h; outline: as §2
[8] = system: Liver; test: Biodistribution in liver of mouse assessed per organ at 8 to 11 x 10^-8 mol, iv measured after 15 mins; format: ADME, organism-based; settings: in vivo, 0.25 h; outline: as §2
[9] = system: Mus musculus; test: Biodistribution in adrenal gland of mouse assessed per organ at 8 to 11 x 10^-8 mol, iv measured after 15 mins; format: ADME, organism-based; settings: in vivo, 0.25 h; outline: as §2
[10] = Biodistribution in adrenal medulla of mongrel dog assessed per organ at 1.29 x 10^-6 mol, iv measured after 2 hrs; format: ADME, organism-based, Canis lupus familiaris; settings: in vivo
Outline: (§4)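 Radioiodinated ([123I] or [131I]) 6-iododopamine in water or saline, used within 30 min of preparation. Given iv at 1.29 × 10^-6 mol/dog; one dog per time point, killed at 2 or 24 h. Large organs counted as three samples and averaged; adrenals and thyroid taken intact and counted. Expressed as % dose/organ.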

[11] = system: Kidney; test: Biodistribution in kidney of mouse assessed per organ at 8 to 11 x 10^-8 mol, iv measured after 60 mins; format: ADME, organism-based; settings: in vivo, 1 h; outline: as §2
[12] = system: Liver; test: Biodistribution in liver of mouse assessed per organ at 8 to 11 x 10^-8 mol, iv measured after 30 mins; format: ADME, organism-based; settings: in vivo, 0.5 h; outline: as §2
[13] = system: Kidney; test: Biodistribution in kidney of mouse assessed per organ at 8 to 11 x 10^-8 mol, iv measured after 120 mins; format: ADME, organism-based; settings: in vivo, 2 h; outline: as §2
[14] = system: Kidney; test: Biodistribution in kidney of mouse assessed per organ at 8 to 11 x 10^-8 mol, iv measured after 240 mins; format: ADME, organism-based; settings: in vivo, 4 h; outline: as §2
[15] = system: Mus musculus; test: Biodistribution in adrenal gland of mouse assessed per organ at 8 to 11 x 10^-8 mol, iv measured after 5 mins; format: ADME, organism-based; settings: in vivo; outline: as §2
[16] = Biodistribution in kidney of mongrel dog assessed per organ at 1.29 x 10^-6 mol, iv measured after 24 hrs; format: ADME, organism-based, Canis lupus familiaris; settings: in vivo; outline: as §4
[17] = system: Liver; test: Biodistribution in liver of mongrel dog assessed per organ at 1.29 x 10^-6 mol, iv measured after 2 hrs; format: ADME, organism-based, Canis lupus familiaris; settings: in vivo; outline: as §4
[18] = system: Mus musculus; test: Biodistribution in adrenal gland of mouse assessed per organ at 8 to 11 x 10^-8 mol, iv measured after 30 mins; format: ADME, organism-based; settings: in vivo, 0.5 h; outline: as §2
[19] = system: Liver; test: Biodistribution in liver of mouse assessed per organ at 8 to 11 x 10^-8 mol, iv measured after 240 mins; format: ADME, organism-based; settings: in vivo, 4 h; outline: as §2
[20] = system: Mus musculus; test: Biodistribution in thyroid gland of mouse assessed per organ at 8 to 11 x 10^-8 mol, iv measured after 5 mins; format: ADME, organism-based; settings: in vivo; outline: as §1
[21] = system: Mus musculus; test: Biodistribution in thyroid gland of mouse assessed per organ at 8 to 11 x 10^-8 mol, iv measured after 30 mins; format: ADME, organism-based; settings: in vivo, 0.5 h; outline: as §1
[22] = system: Liver; test: Biodistribution in liver of mongrel dog assessed per organ at 1.29 x 10^-6 mol, iv measured after 24 hrs; format: ADME, organism-based, Canis lupus familiaris; settings: in vivo; outline: as §4
[23] = system: Liver; test: Biodistribution in liver of mouse assessed per organ at 8 to 11 x 10^-8 mol, iv measured after 60 mins; format: ADME, organism-based; settings: in vivo, 1 h; outline: as §2
[24] = system: Mus musculus; test: Biodistribution in thyroid gland of mouse assessed per organ at 8 to 11 x 10^-8 mol, iv measured after 240 mins; format: ADME, organism-based; settings: in vivo, 4 h; outline: as §1
[25] = system: Mus musculus; test: Biodistribution in adrenal gland of mouse assessed per organ at 8 to 11 x 10^-8 mol, iv measured after 240 mins; format: ADME, organism-based; settings: in vivo, 4 h; outline: as §2
[26] = system: Mus musculus; test: Biodistribution in adrenal gland of mouse assessed per organ at 8 to 11 x 10^-8 mol, iv measured after 60 mins; format: ADME, organism-based; settings: in vivo, 1 h; outline: as §2
[27] = Biodistribution in kidney of mongrel dog assessed per organ at 1.29 x 10^-6 mol, iv measured after 2 hrs; format: ADME, organism-based, Canis lupus familiaris; settings: in vivo; outline: as §4
[28] = Biodistribution in adrenal cortex of mongrel dog assessed per organ at 1.29 x 10^-6 mol, iv measured after 2 hrs; format: ADME, organism-based, Canis lupus familiaris; settings: in vivo; outline: as §4
[29] = Biodistribution in adrenal medulla of mongrel dog assessed per organ at 1.29 x 10^-6 mol, iv measured after 24 hrs; format: ADME, organism-based, Canis lupus familiaris; settings: in vivo; outline: as §4
[30] = Biodistribution in adrenal cortex of mongrel dog assessed per organ at 1.29 x 10^-6 mol, iv measured after 24 hrs; format: ADME, organism-based, Canis lupus familiaris; settings: in vivo; outline: as §4
[31] = system: Kidney; test: Biodistribution in kidney of mouse assessed per organ at 8 to 11 x 10^-8 mol, iv measured after 30 mins; format: ADME, organism-based; settings: in vivo, 0.5 h; outline: as §2
[32] = system: Mus musculus; test: Biodistribution in thyroid gland of mouse assessed per organ at 8 to 11 x 10^-8 mol, iv measured after 60 mins; format: ADME, organism-based; settings: in vivo, 1 h; outline: as §1
[33] = system: Kidney; test: Biodistribution in kidney of mouse assessed per organ at 8 to 11 x 10^-8 mol, iv measured after 5 mins; format: ADME, organism-based; settings: in vivo; outline: as §2
[34] = Biodistribution in thyroid gland of mongrel dog assessed per organ at 1.29 x 10^-6 mol, iv measured after 24 hrs; format: ADME, organism-based, Canis lupus familiaris; settings: in vivo; outline: as §3

Br.NCCc1cc(O)c(O)cc1[123I] showed a Drug uptake [1] of 0.176 %ID, a Drug uptake [2] of 7.1 %ID and a Drug uptake [3] of 0.84 %ID. For the same compound, the Drug uptake [4] was 0.067 %ID, the Drug uptake [5] was 3.44 %ID and the Drug uptake [6] was 0.026 %ID. It also gave a Drug uptake [7] of 0.02 %ID, a Drug uptake [8] of 3.64 %ID and a Drug uptake [9] of 0.015 %ID. The Drug uptake [10] was 0.0062 %ID, the Drug uptake [11] was 1 %ID and the Drug uptake [12] was 2.4 %ID. The Drug uptake [13] was 0.78 %ID, the Drug uptake [14] was 0.79 %ID and the Drug uptake [15] was 0.03 %ID. For the same compound, the Drug uptake [16] was 0.075 %ID, the Drug uptake [17] was 2.24 %ID and the Drug uptake [18] was 0.014 %ID. It also gave a Drug uptake [19] of 0.94 %ID, a Drug uptake [20] of 0.094 %ID and a Drug uptake [21] of 0.084 %ID. For the same compound, the Drug uptake [22] was 0.48 %ID, the Drug uptake [23] was 1.04 %ID and the Drug uptake [24] was 0.158 %ID. It also gave a Drug uptake [25] of 0.012 %ID, a Drug uptake [26] of 0.0087 %ID and a Drug uptake [27] of 0.77 %ID. For the same compound, the Drug uptake [28] was 0.0092 %ID, the Drug uptake [29] was 0.0021 %ID and the Drug uptake [30] was 0.0104 %ID. The Drug uptake [31] was 1.69 %ID, the Drug uptake [32] was 0.066 %ID and the Drug uptake [33] was 8.03 %ID. The Drug uptake [34] was 0.48 %ID.
